Results: ChEMBL document CHEMBL3044969, “Syntheses and biological activities of dihydro-5,6-dehydrokawain derivatives” (1996)
Active and inactive are the calls of the source. No cut-off for these calls is given here.

Tests used:
[1] = tested on: Athelia rolfsii; test: Antifungal activity against Athelia rolfsii assessed as growth inhibition at 100 ppm by agar dilution method relative to control; format: functional; conditions: Agroathelia rolfsii; read-out: GI
Summary of the method: (§1)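 Pythium sp. and Corticium rolfsii were each grown on potato dextrose agar (1.5% agar) for 5 days at 27°C before testing. Growth inhibition was measured by agar dilution, following a previously reported method.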

[2] = tested on: Athelia rolfsii; test: Antifungal activity against Athelia rolfsii assessed as growth inhibition at 1000 ppm by agar dilution method relative to control; format: functional; conditions: Agroathelia rolfsii; read-out: GI; summary of the method: as §1
[3] = tested on: Pythium; test: Antifungal activity against Pythium sp. assessed as growth inhibition at 1000 ppm by agar dilution method relative to control; format: functional; conditions: read-out: GI; summary of the method: as §1
[4] = tested on: Pythium; test: Antifungal activity against Pythium sp. assessed as growth inhibition at 100 ppm by agar dilution method relative to control; format: functional; conditions: read-out: GI; summary of the method: as §1
[5] = tested on: Coptotermes formosanus; test: Insecticidal activity against Coptotermes formosanus assessed as increase in mortality at 0.1 to 1 mg/filter paper measured for 14 days; format: functional, organism-based
Summary of the method: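 Termite mortality was counted in three replicates and the replicates were combined into a mean. Mortality is given as a percentage relative to an untreated control group of termites.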

[6] = tested on: Coptotermes formosanus; test: Insecticidal activity against Coptotermes formosanus assessed as increase in mortality at 1 mg/filter paper measured for 14 days relative to control; format: functional
Summary of the method: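 The termite assay was run in three replicates, which were combined into a mean. Mortality is given as a percentage relative to the untreated control termite group.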

Structure (SMILES): COc1cc(CCc2ccccc2)oc(=O)c1 [DIHYDRO-5,6-DEHYDROKAWAIN]
- inhibition of growth at 100 ppm [1]: 64%
- inhibition of growth at 1000 ppm [2]: 96%
- inhibition of growth at 1000 ppm [3]: 94%
- inhibition of growth at 100 ppm [4]: 72%
- Activity [5]: inactive

Structure (SMILES): COc1cc(/C=C/c2ccccc2)oc(=O)c1 [DESMETHOXYYANGONIN]
- inhibition of growth at 100 ppm [1]: 0%
- inhibition of growth at 1000 ppm [2]: 54%
- inhibition of growth at 1000 ppm [3]: 86%
- inhibition of growth at 100 ppm [4]: 42%

Structure (SMILES): O=c1cc(O)cc(CCc2ccccc2)o1
- inhibition of growth at 100 ppm [1]: 44%
- inhibition of growth at 1000 ppm [2]: 100%
- inhibition of growth at 1000 ppm [3]: 100%
- inhibition of growth at 100 ppm [4]: 22%
- Activity [5]: inactive

Structure (SMILES): COP(=S)(OC)Oc1cc(CCc2ccccc2)oc(=O)c1
- inhibition of growth at 100 ppm [1]: 91%
- inhibition of growth at 1000 ppm [2]: 98%
- mortality [6]: 93%
- inhibition of growth at 1000 ppm [3]: 88%
- inhibition of growth at 100 ppm [4]: 50%

Structure (SMILES): CCOP(=S)(OCC)Oc1cc(CCc2ccccc2)oc(=O)c1
- inhibition of growth at 100 ppm [1]: 57%
- inhibition of growth at 1000 ppm [2]: 66%
- mortality [6]: 50%
- inhibition of growth at 1000 ppm [3]: 44%
- inhibition of growth at 100 ppm [4]: 18%
